Data published in ChEMBL document CHEMBL4842354, “Synthesis, structure-activity relationships, cocrystallization and cellular characterization of novel smHDAC8 inhibitors for the treatment of schistosomiasis” (Eur J Med Chem, 2021).

Key:
Histone deacetylase 8 [1] = target: T1, Histone deacetylase 8 (Schistosoma mansoni, UniProt A5H660); test: Inhibition of Schistosoma mansoni HDAC8 using Fluor de Lys as substrate incubated for 90 mins by fluorescence method
T1 sequence (A5H660 whole entry): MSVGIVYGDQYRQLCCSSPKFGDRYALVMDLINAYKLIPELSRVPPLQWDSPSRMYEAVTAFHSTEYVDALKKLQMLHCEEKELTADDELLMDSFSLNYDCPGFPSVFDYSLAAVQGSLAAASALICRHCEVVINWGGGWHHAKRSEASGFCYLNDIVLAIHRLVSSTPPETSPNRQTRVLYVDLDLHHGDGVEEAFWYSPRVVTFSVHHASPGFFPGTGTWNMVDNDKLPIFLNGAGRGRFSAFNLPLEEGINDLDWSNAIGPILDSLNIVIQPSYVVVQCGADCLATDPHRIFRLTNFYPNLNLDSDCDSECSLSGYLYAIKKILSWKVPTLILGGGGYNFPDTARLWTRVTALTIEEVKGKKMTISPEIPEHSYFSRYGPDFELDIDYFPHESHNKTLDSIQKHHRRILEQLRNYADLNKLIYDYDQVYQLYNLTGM
How it was run: (§1)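 Recombinant smHDAC8 or hHDAC8 (Romier lab) run to Fluor de Lys HDAC8 kit protocol. Substrate H2N-Arg-His-Lys(Ac)-Lys(Ac)-AMC at 50 μM with increasing inhibitor concentrations, 90 min at 37°C. Stop solution holding inhibitor plus trypsin, then 20 min at 37°C to release AMC. Fluorescence read at Ex 355/Em 460 nm.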

Histone deacetylase 8 [2] = target: T2, Histone deacetylase 8 (Homo sapiens, UniProt Q9BY41); test: Inhibition of human recombinant HDAC8 using H2N-Arg-His-Lys(Ac)-Lys(Ac)-AMC as substrate after 90 mins by fluorescence based micro plate assay
T2 sequence (Q9BY41 whole entry): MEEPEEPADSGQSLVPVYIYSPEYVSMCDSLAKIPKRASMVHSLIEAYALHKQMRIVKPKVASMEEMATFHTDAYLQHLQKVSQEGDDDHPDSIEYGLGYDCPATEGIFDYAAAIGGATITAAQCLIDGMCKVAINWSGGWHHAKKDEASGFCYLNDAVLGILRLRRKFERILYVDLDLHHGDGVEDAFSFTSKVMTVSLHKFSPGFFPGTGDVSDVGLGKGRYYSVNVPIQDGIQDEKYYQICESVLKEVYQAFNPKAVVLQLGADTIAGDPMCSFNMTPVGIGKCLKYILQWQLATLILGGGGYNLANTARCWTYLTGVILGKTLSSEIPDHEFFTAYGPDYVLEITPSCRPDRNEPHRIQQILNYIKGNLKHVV

Schistosoma mansoni [3] = test: Antischistosomal activity against Schistosoma mansoni schistosomula at 10 uM incubated for 48 hrs by Alamar Blue assay; format: functional
How it was run: (§2)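 S. mansoni newly transformed schistosomula from mechanically transformed cercariae, 100 NTS/well in Medium 199 with 10% FCS, penicillin, streptomycin and rifampicin. Pre-cultured 3 h at 37°C, 5% CO2. Compounds from 20 mM DMSO stocks, final 10 or 20 μM. Alamar Blue added after 48 h exposure, then 24 h more. Resorufin read at Ex 530/Em 590 nm. Live and ethanol-killed larvae as controls; triplicate wells, two biological replicates.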

[4] = target: T3, Protein deacetylase HDAC6 (Homo sapiens, UniProt Q9UBN7); test: Inhibition of recombinant human HDAC6 using ZMAL as substrate incubated for 90 mins by fluorescence based micro plate assay
T3 sequence (Q9UBN7 whole entry): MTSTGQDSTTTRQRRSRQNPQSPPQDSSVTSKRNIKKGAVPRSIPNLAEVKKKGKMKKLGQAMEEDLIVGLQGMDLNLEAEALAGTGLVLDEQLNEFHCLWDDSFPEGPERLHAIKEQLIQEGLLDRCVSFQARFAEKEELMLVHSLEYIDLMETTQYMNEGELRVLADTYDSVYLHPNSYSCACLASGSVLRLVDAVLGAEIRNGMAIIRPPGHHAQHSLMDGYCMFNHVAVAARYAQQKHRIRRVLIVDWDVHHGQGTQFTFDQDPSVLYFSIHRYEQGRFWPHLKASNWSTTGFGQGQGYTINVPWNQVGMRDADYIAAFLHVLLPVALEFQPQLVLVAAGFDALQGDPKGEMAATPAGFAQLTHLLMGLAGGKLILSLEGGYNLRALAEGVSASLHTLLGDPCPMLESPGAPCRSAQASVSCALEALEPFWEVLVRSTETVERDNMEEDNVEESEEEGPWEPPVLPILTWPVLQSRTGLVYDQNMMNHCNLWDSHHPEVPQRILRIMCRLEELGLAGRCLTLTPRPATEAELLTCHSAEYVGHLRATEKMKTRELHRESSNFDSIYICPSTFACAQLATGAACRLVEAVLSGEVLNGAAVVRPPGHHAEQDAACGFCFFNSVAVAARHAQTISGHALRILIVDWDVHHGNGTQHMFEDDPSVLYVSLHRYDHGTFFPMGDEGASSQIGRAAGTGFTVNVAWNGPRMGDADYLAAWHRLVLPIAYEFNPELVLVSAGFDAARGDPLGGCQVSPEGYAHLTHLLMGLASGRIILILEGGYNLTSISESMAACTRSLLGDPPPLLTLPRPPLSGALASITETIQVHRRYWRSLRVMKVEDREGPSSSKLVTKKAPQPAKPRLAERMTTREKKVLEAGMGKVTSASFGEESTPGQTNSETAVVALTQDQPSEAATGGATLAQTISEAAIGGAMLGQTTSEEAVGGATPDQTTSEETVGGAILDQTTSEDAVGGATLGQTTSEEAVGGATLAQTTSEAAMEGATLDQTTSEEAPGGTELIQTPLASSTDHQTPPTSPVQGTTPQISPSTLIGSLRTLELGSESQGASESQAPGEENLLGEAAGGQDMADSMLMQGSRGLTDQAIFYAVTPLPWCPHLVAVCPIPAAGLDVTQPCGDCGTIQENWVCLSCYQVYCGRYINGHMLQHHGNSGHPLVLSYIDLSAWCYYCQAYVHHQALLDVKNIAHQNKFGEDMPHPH

Histone deacetylase 1 = Histone deacetylase 1 (Homo sapiens, UniProt Q13547); test: Inhibition of recombinant human HDAC1 using ZMAL as substrate incubated for 90 mins by fluorescence based micro plate assay
Schistosoma mansoni [5] = test: Antischistosomal activity against Schistosoma mansoni schistosomula at 20 uM incubated for 48 hrs by Alamar Blue assay; format: functional; how it was run: as §2
HEK293 = test: Cytotoxicity against human HEK293 assessed as reduction in cell viability at 50 uM measured for 24 hrs by Alamar Blue assay; format: cell-based; details: hek293, 24 h
How it was run: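 HEK293 cells in DMEM with 10% FCS and 5 mM glutamine at 37°C, 5% CO2, seeded at 1.5×10^3 cells/well. Compounds added at 50 μM. AlamarBlue added after 24 h and incubated a further 21 h. Resorufin fluorescence read at Ex 530/Em 590 nm. Triplicates; daunorubicin positive control.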

[6] = target: T4, Histone deacetylase 8 (Homo sapiens) (UniProt Q9BY41); test: Inhibition of human recombinant HDAC8 at 1 uM using H2N-Arg-His-Lys(Ac)-Lys(Ac)-AMC as substrate after 90 mins by fluorescence based micro plate assay; how it was run: as §1
T4 sequence (whole entry): T2 sequence (Q9BY41 whole entry)

Histone deacetylase 1, sequence (Q13547 whole entry): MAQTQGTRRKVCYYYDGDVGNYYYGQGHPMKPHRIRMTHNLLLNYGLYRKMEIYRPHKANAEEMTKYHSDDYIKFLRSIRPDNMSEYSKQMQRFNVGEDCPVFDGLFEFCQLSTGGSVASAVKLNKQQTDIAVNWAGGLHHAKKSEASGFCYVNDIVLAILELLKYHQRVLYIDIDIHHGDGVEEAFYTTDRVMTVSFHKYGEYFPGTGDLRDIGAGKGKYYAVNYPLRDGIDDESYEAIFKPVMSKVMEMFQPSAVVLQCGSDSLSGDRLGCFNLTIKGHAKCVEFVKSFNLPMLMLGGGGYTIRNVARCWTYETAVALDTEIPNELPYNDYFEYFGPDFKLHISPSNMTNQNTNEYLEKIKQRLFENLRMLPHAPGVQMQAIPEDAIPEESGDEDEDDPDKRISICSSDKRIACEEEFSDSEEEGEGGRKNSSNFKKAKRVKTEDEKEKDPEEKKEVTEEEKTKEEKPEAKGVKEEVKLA

Row | Structure (SMILES) | IC50 (Histone deacetylase 8 [1]) [nM] | IC50 (Histone deacetylase 8 [2]) [nM] | Activity (Schistosoma mansoni [3]) [%] | IC50 [4] [nM] | IC50 (Histone deacetylase 1) [nM] | Activity (Schistosoma mansoni [5]) [%] | Activity (HEK293) [%] | inhibition [6] [%]
1 | COc1ccc(C(=O)NO)cc1NCc1cccc2c1oc1ccccc12 | 450 | 860 |  |  |  |  |  | 
2 | CCOc1ccc(C(C)=O)cc1NC(=O)c1cc(C(=O)NO)ccc1Cl | 140 | 220 | 57 | 110 | 18100 | 33.1 | 60.6 | 
3 | COc1ccc(C(=O)NO)cc1C(=O)Nc1ccc(Cl)cc1Cl | 180 |  | 88.2 |  |  | 83.4 | 58.3 | 31
4 | COc1ccc(C(=O)NO)cc1C(=O)Nc1ccc(Cl)cc1 | 310 |  | 77.3 |  |  | 59.2 | 27.5 | 
5 | CCOc1ccc(C(C)=O)cc1NC(=O)c1cc(C(=O)NO)ccc1OC | 330 |  | 64.3 |  |  | 56.7 | 59.9 | 61
6 | CCOc1ccc(C(C)=O)cc1NC(=O)c1cccc(C(=O)NO)c1 | 160 | 590 | 81 | 120 | 7700 | 67.3 | 81.2 | 
7 | CCCOc1ccc(C(C)=O)cc1C(=O)Nc1cc(C(=O)NO)ccc1C | 110 | 140 | 45.2 | 20 | 360 | 34 | 68.8 | 
8 | COc1ccc(C(=O)NO)cc1NC(=O)c1ccc(-c2ccc(F)cc2)cc1Cl | 320 |  | 74.6 |  |  | 60.5 | 83.5 | 48
9 | O=C(NO)c1ccc(Cl)c(NC(=O)c2ccc(-c3ccc(F)cc3)cc2Cl)c1 | 280 |  | 63.4 |  |  | 56.6 | 82.2 | 25
10 | O=C(C1CCCCC1)N1CC(=O)N2CCc3ccccc3C2C1 (stereo not drawn) [PRAZIQUANTEL] |  |  | 92.1 |  |  | 88.9 | 99.3 | 
11 | COc1ccc(C(=O)NO)cc1NC(=O)c1ccc2[nH]c3c(c2c1)CN(C)CC3.Cl | 200 | 290 | 98 |  |  | 100 | 71.1 | 
12 | COc1ccc(C(=O)NO)cc1C(=O)Nc1ccc2sccc2c1 | 220 | 100 | 82.1 |  |  | 77.1 | 95.6 | 
13 | COc1ccc(C(=O)NO)cc1NC(=O)c1ccc(OC(C)C)cc1 | 730 |  | 72.6 |  |  | 56.2 | 93.1 | 
14 | CCCOc1ccc(C(=O)Nc2cc(C(=O)NO)ccc2OC)cc1 | 730 |  | 70.7 |  |  | 51.6 | 93.2 | 66
15 | COc1ccc(C(=O)NO)cc1NC(=O)c1cccc2c1/C(=N/O)c1ccccc1-2 | 320 | 150 | 98.5 |  |  | 96 | 76.6 | 
16 | COc1ccc(C(C)=O)cc1NC(=O)c1cc(C(=O)NO)ccc1C | 180 | 90 | 75.2 |  |  | 69.5 | 94.8 | 
17 | COc1ccc(C(=O)NO)cc1NC(=O)c1cccc2cccnc12 | 330 | 180 | 62 |  |  | 40 | 77 | 
18 | Cc1ccc(C(=O)NO)cc1C(=O)Nc1ccc(Cl)cc1 | 330 |  | 69.1 | 600 | 3370 | 50.2 | 67.6 | 
19 | CCOc1ccc(C(=O)NO)cc1NC(=O)c1ccc(Cl)cc1Cl | 100 | 230 | 56.2 | 7740 | 21100 | 56.4 | 86.8 | 
20 | Cc1ccc(C(=O)NO)cc1NC(=O)c1cccc(OCc2ccccc2)c1 | 450 |  | 67.3 |  |  | 46.5 | 81.4 | 60
21 | Cc1ccc(C(=O)NO)cc1NC(=O)c1cccc(OCc2c(Cl)cccc2Cl)c1 | 520 |  | 38.4 |  |  | 22.3 | 66.6 | 34
22 | COc1ccc(C(=O)NO)cc1NC(=O)c1ccc(-c2ccccc2)cc1 | 290 | 130 | 64.8 | 390 |  | 33.4 | 12.3 | 
23 | CCOc1ccc(C(C)=O)cc1NC(=O)c1cc(C(=O)NO)ccc1C | 210 | 70 | 42.1 |  |  | 37 | 87.7 | 
24 | COc1ccc(C(=O)NO)cc1NC(=O)c1nc2ccccc2[nH]1 | 580 |  | 69.5 |  |  | 47.1 | 83.5 | 29
25 | COc1ccc(C(C)=O)cc1NC(=O)c1cc(C(=O)NO)ccc1Cl | 290 | 90 | 62.6 |  |  | 32.3 | 89.1 | 
26 | COc1ccc(C(=O)Nc2cc(C(=O)NO)ccc2OC)c(OC)c1 | 2080 |  | 65.3 |  |  | 66.5 | 88.4 | 63
27 | COc1ccc(C(=O)NO)cc1NC(=O)c1cccc(OCc2ccccc2)c1 | 610 |  | 61 |  |  | 56.2 | 95.4 | 59
